Data reported in ChEMBL document CHEMBL5120908, “Diterpenoid Constituents of Psiadia punctulata and Evaluation of Their Antimicrobial Activity” (2022).
In brackets after ≈: the same amount, converted by molar mass. Blank lines part the entries; values can stand above or below the molecule they belong to. Activity calls are given as the source filed them. The calls are words filed in the database; no cut-off is given here.

Experiments:
[1] = system: Staphylococcus aureus; test: Antibacterial activity against Staphylococcus aureus ATCC 23235 incubated for 48 hrs by spectrophotometric analysis; assay type: functional
[2] = system: Streptococcus mutans; test: Antibacterial activity against Streptococcus mutans ATCC 25175 incubated for 48 hrs by spectrophotometric analysis; assay type: functional
[3] = system: Treponema denticola; test: Antibacterial activity against Treponema denticola ATCC 35405 incubated for 48 hrs by spectrophotometric analysis; assay type: functional
Procedure, shortened: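 Broth microdilution MIC: fractions tested at 20–200 μg/mL and pure compounds at 10–200 μg/mL, each with 0.5 × 10^5 CFU/mL inoculum. S. aureus and S. mutans grew aerobically in BHI at 37 °C for 24 h. T. denticola grew anaerobically in BHI at 37 °C for 48 h. Read by A600. MIC is the lowest concentration inhibiting visible growth. Blank and DMSO vehicle controls were included; triplicate.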

[4] = system: Staphylococcus aureus; test: Potentiation of antimicrobial activity against Staphylococcus aureus ATCC 23235 assessed as chlorhexidine MIC at 25 ug/ml incubated for 48 hrs by checkerboard assay; assay type: functional; conditions: dose 25 µg/ml
Procedure, shortened: (§1)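 Checkerboard: psiadin at 0, 25, 50, 100, 200 μg/mL crossed with chlorhexidine at 5, 2.5, 1.25, 0.6, 0.3, 0 μg/mL. Broth microdilution MIC was read as the lowest concentration with no visible growth (A600). L. plantarum grew in MRS and T. denticola in BHI, both anaerobic at 37 °C. S. aureus and S. mutans grew in aerobic BHI at 37 °C. FIC index calculated from combination versus single-agent MICs.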

[5] = system: Streptococcus mutans; test: Potentiation of antimicrobial activity against Streptococcus mutans ATCC 25175 assessed as chlorhexidine MIC at 25 ug/ml incubated for 48 hrs by checkerboard assay; assay type: functional; conditions: dose 25 µg/ml; procedure, shortened: as §1
[6] = system: Lactiplantibacillus plantarum; test: Potentiation of antimicrobial activity against Lactobacillus plantarum ATCC 8014 assessed as chlorhexidine MIC at 25 ug/ml incubated for 48 hrs by checkerboard assay; assay type: functional; conditions: dose 25 µg/ml; procedure, shortened: as §1
[7] = system: Treponema denticola; test: Potentiation of antimicrobial activity against Treponema denticola ATCC 35405 assessed as chlorhexidine MIC at 25 ug/ml incubated for 48 hrs by checkerboard assay; assay type: functional; conditions: dose 25 µg/ml; procedure, shortened: as §1
[8] = system: Staphylococcus aureus; test: Potentiation of antimicrobial activity against Staphylococcus aureus ATCC 23235 assessed as chlorhexidine MIC at 50 ug/ml incubated for 48 hrs by checkerboard assay; assay type: functional; conditions: dose 50 µg/ml; procedure, shortened: as §1
[9] = system: Streptococcus mutans; test: Potentiation of antimicrobial activity against Streptococcus mutans ATCC 25175 assessed as chlorhexidine MIC at 50 ug/ml incubated for 48 hrs by checkerboard assay; assay type: functional; conditions: dose 50 µg/ml; procedure, shortened: as §1
[10] = system: Lactiplantibacillus plantarum; test: Potentiation of antimicrobial activity against Lactobacillus plantarum ATCC 8014 assessed as chlorhexidine MIC at 50 ug/ml incubated for 48 hrs by checkerboard assay; assay type: functional; conditions: dose 50 µg/ml; procedure, shortened: as §1
[11] = system: Treponema denticola; test: Potentiation of antimicrobial activity against Treponema denticola ATCC 35405 assessed as chlorhexidine MIC at 50 ug/ml incubated for 48 hrs by checkerboard assay; assay type: functional; conditions: dose 50 µg/ml; procedure, shortened: as §1
[12] = system: Staphylococcus aureus; test: Potentiation of antimicrobial activity against Staphylococcus aureus ATCC 23235 assessed as chlorhexidine MIC at 100 ug/ml incubated for 48 hrs by checkerboard assay; assay type: functional; conditions: dose 100 µg/ml; procedure, shortened: as §1
[13] = system: Streptococcus mutans; test: Potentiation of antimicrobial activity against Streptococcus mutans ATCC 25175 assessed as chlorhexidine MIC at 100 ug/ml incubated for 48 hrs by checkerboard assay; assay type: functional; conditions: dose 100 µg/ml; procedure, shortened: as §1
[14] = system: Lactiplantibacillus plantarum; test: Potentiation of antimicrobial activity against Lactobacillus plantarum ATCC 8014 assessed as chlorhexidine MIC at 100 ug/ml incubated for 48 hrs by checkerboard assay; assay type: functional; conditions: dose 100 µg/ml; procedure, shortened: as §1
[15] = system: Treponema denticola; test: Potentiation of antimicrobial activity against Treponema denticola ATCC 35405 assessed as chlorhexidine MIC at 100 ug/ml incubated for 48 hrs by checkerboard assay; assay type: functional; conditions: dose 100 µg/ml; procedure, shortened: as §1
[16] = system: Staphylococcus aureus; test: Potentiation of antimicrobial activity against Staphylococcus aureus ATCC 23235 assessed as chlorhexidine MIC at 200 ug/ml incubated for 48 hrs by checkerboard assay; assay type: functional; conditions: dose 200 µg/ml; procedure, shortened: as §1
[17] = system: Streptococcus mutans; test: Potentiation of antimicrobial activity against Streptococcus mutans ATCC 25175 assessed as chlorhexidine MIC at 200 ug/ml incubated for 48 hrs by checkerboard assay; assay type: functional; conditions: dose 200 µg/ml; procedure, shortened: as §1
[18] = system: Lactiplantibacillus plantarum; test: Potentiation of antimicrobial activity against Lactobacillus plantarum ATCC 8014 assessed as chlorhexidine MIC at 200 ug/ml incubated for 48 hrs by checkerboard assay; assay type: functional; conditions: dose 200 µg/ml; procedure, shortened: as §1
[19] = system: Treponema denticola; test: Potentiation of antimicrobial activity against Treponema denticola ATCC 35405 assessed as chlorhexidine MIC at 200 ug/ml incubated for 48 hrs by checkerboard assay; assay type: functional; conditions: dose 200 µg/ml; procedure, shortened: as §1
[20] = system: Staphylococcus aureus; test: Synergistic antimicrobial activity against Staphylococcus aureus ATCC 23235 assessed as fractional inhibitory concentration at 50 ug/ml incubated for 48 hrs in presence of chlorhexidine by checkerboard assay; assay type: functional; conditions: dose 50 µg/ml; procedure, shortened: as §1
[21] = system: Staphylococcus aureus; test: Synergistic antimicrobial activity against Staphylococcus aureus ATCC 23235 assessed as fractional inhibitory concentration at 25 ug/ml incubated for 48 hrs in presence of chlorhexidine by checkerboard assay; assay type: functional; conditions: dose 25 µg/ml; procedure, shortened: as §1
[22] = system: Streptococcus mutans; test: Antibacterial activity against Streptococcus mutans ATCC 25175 assessed as inhibition of efflux pump by measuring increase in accumulation of ethidium bromide at 25 to 50 ug/ml and measured after 60 mins by fluorescence assay; assay type: functional, organism-based; conditions: dose 25-50 µg/ml, DDE = dose-dependent effect
Procedure, shortened: (§2)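 EtBr accumulation in S. mutans grown overnight in BHI at 37 °C. Cells were washed twice and resuspended in PBS at OD600 0.6 with 0.4% glucose and 2 μg/mL EtBr (final). Psiadin was tested at 25 and 50 μg/mL, chlorhexidine at 0.6 μg/mL, and psiadin combined with chlorhexidine. DMSO and MeOH (0.5% each) served as negative controls. Fluorescence (ex 525/em 605 nm) was read every 60 s for 60 min at 37 °C.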

[23] = system: Streptococcus mutans; test: Antibacterial activity against Streptococcus mutans ATCC 25175 assessed as inhibition of efflux pump by measuring increase in accumulation of ethidium bromide at 50 ug/ml and measured after 60 mins in presence of chlorhexidine by fluorescence assay; assay type: functional, organism-based; conditions: dose 50.0 µg/ml; procedure, shortened: as §2
[24] = system: Streptococcus mutans; test: Synergistic antimicrobial activity against Streptococcus mutans ATCC 25175 assessed as fractional inhibitory concentration incubated for 48 hrs in presence of chlorhexidine by checkerboard assay; assay type: functional; conditions: time 24 hrs; in the assay text read “24 hrs” for “48 hrs”; procedure, shortened: as §1
[25] = system: Streptococcus mutans; test: Antibiofilm activity against Streptococcus mutans ATCC 25175 at 50 to 100 ug/ml measured after 24 hrs by crystal violet staining method; conditions: dose 50-100 µg/ml
[26] = system: Streptococcus mutans; test: Antibacterial activity against Streptococcus mutans ATCC 25175 assessed as inhibition of efflux pump by measuring […] in accumulation of ethidium bromide at 0.6 ug/ml and measured after 60 mins by fluorescence assay; assay type: functional, organism-based; conditions: dose 0.6 µg/ml; procedure, shortened: as §2
[27] = system: Staphylococcus aureus; test: Antibacterial activity against Staphylococcus aureus ATCC 23235 incubated for 48 hrs by checkerboard assay; assay type: functional; procedure, shortened: as §1
[28] = system: Streptococcus mutans; test: Antibacterial activity against Streptococcus mutans ATCC 25175 incubated for 48 hrs by checkerboard assay; assay type: functional; procedure, shortened: as §1
[29] = system: Lactiplantibacillus plantarum; test: Antibacterial activity against Lactobacillus plantarum ATCC 8014 incubated for 48 hrs by checkerboard assay; assay type: functional; procedure, shortened: as §1
[30] = system: Treponema denticola; test: Antibacterial activity against Treponema denticola ATCC 35405 incubated for 48 hrs by checkerboard assay; assay type: functional; procedure, shortened: as §1

MIC [1]: 125 µg/mL (≈ 393 µM)
MIC [2]: 140 µg/mL (≈ 440 µM)
MIC [3]: 100 µg/mL (≈ 314 µM)
MIC [4]: 1.25 µg/mL
MIC [5]: 1.25 µg/mL
MIC [7]: 2.5 µg/mL
MIC [8]: 1.25 µg/mL
MIC [9]: 0.6 µg/mL
MIC [11]: 2.5 µg/mL
MIC [12]: 0.6 µg/mL
MIC [13]: 0.6 µg/mL
MIC [15]: 2.5 µg/mL
MIC [16]: 0.3 µg/mL
MIC [17]: 0.3 µg/mL
MIC [19]: 1.25 µg/mL
SMILES: C=C1C[C@]23CC[C@@H]4C(CO)(CO)CC(=O)C[C@@]4(C)[C@@H]2CC[C@H]1C3
MIC [6]: 10 µg/mL
MIC [10]: 10 µg/mL
MIC [14]: 10 µg/mL
MIC [18]: 2.5 µg/mL
FIC [20]: 0.9
FIC [21]: 0.7
Activity [22]: Dde
Activity [23]: Active
FIC [24]: 0.85
Activity [25]: Active

MIC [1]: > 250 µg/mL
MIC [2]: 180 µg/mL (≈ 523 µM)
MIC [3]: 200 µg/mL (≈ 581 µM)
SMILES: COc1c(OC)c(O)c2c(=O)cc(-c3ccc(O)cc3)oc2c1OC [XANTHOMICROL]

MIC [27]: 2.5 µg/mL
MIC [28]: 1.25 µg/mL
MIC [30]: 2.2 µg/mL
SMILES: N=C(NCCCCCCNC(=N)NC(=N)Nc1ccc(Cl)cc1)NC(=N)Nc1ccc(Cl)cc1 [CHLORHEXIDINE]
Activity [26]: Active
MIC [29]: 10 µg/mL
